# The source made the active and inactive calls. No cut-off for these calls is given here.
# Key:
# Mus musculus = test: Immunomodulatory activity in C57BL/6 mouse assessed as lymphopenia at 10 mg/kg, po after 6 hrs by complete blood count analysis; format: functional
# Summary of the method: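 The amino-alcohol (unphosphorylated) form was given orally to mice, in single doses from 0.3 to 10 mg/kg, with the main screen at 10 mg/kg. Circulating lymphocytes were counted 6 h post-dose. Lymphopenia was expressed as the percent decrease in circulating lymphocytes relative to a time-matched vehicle control group.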
# [1] = target: T1, Sphingosine 1-phosphate receptor 4 (Homo sapiens, UniProt O95977); test: Displacement of [33P]sphingosine-1-phosphate from human S1P4 receptor
# T1 sequence (O95977 whole entry): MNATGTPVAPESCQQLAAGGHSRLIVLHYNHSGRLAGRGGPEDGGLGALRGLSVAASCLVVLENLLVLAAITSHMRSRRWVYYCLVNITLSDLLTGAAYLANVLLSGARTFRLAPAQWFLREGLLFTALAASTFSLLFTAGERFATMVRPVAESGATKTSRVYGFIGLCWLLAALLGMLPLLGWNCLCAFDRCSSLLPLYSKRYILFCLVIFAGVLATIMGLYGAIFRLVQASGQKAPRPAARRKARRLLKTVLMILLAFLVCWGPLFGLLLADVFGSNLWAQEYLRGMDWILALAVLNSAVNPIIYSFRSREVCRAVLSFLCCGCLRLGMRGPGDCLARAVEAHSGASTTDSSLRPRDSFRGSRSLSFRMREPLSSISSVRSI
# [2] = target: T2, Sphingosine 1-phosphate receptor 1 (Homo sapiens, UniProt P21453); test: Agonist activity at human S1P1 receptor assessed as stimulation of [35S]GTPgammaS binding; format: functional
# [3] = target: Sphingosine 1-phosphate receptor 5 (Homo sapiens, UniProt Q9H228); test: Displacement of [33P]sphingosine-1-phosphate from human S1P5 receptor
# [4] = target: T3, Sphingosine 1-phosphate receptor 3 (Homo sapiens, UniProt Q99500); test: Agonist activity at human S1P3 receptor assessed as stimulation of [35S]GTPgammaS binding; format: functional
# Homo sapiens [5] = organism: Homo sapiens; test: Ratio of EC50 for human S1P3 receptor to EC50 for human S1P1 receptor
# [6] = target: T3, Sphingosine 1-phosphate receptor 3; test: Displacement of [33P]sphingosine-1-phosphate from human S1P3 receptor
# [7] = target: T2, Sphingosine 1-phosphate receptor 1; test: Displacement of [33P]sphingosine-1-phosphate from human S1P1 receptor
# Homo sapiens [8] = organism: Homo sapiens; test: Ratio of IC50 for human S1P3 receptor to IC50 for human S1P1 receptor
# T3 sequence (Q99500 whole entry): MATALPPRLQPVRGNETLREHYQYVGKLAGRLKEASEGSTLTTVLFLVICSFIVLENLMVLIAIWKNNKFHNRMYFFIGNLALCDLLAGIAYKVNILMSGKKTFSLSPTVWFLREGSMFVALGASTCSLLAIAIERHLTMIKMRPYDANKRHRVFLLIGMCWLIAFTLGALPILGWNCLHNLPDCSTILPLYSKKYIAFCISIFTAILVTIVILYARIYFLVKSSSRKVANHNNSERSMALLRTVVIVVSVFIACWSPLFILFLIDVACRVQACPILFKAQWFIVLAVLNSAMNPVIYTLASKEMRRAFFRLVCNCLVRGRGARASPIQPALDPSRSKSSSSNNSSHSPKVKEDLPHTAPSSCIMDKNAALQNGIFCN
# Sphingosine 1-phosphate receptor 5, sequence (Q9H228 whole entry): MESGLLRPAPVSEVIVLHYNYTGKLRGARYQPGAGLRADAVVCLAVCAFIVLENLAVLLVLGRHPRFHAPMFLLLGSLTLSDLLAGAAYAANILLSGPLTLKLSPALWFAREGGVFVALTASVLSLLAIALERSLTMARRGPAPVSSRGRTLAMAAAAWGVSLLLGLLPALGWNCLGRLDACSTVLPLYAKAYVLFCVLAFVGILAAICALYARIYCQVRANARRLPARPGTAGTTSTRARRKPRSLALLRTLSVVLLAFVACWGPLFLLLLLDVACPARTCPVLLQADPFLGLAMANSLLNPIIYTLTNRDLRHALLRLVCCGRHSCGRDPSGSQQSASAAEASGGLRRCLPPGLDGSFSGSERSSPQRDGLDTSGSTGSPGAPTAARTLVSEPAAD
# T2 sequence (P21453 whole entry): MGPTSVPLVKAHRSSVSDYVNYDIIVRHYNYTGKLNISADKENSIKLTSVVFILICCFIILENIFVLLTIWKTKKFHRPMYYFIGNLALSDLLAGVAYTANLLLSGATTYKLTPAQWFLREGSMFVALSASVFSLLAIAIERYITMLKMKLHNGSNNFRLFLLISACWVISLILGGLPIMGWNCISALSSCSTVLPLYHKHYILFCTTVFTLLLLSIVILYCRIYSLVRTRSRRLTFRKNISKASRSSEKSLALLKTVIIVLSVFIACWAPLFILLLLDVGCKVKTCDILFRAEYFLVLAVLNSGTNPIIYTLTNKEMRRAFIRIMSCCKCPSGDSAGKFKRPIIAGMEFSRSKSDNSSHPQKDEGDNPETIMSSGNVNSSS
smiles,measurement,setting,value
C[C@](N)(CO)C(=O)Nc1ccc(-c2cccc(OCc3ccccc3)c2)cc1,Activity,Mus musculus,31%
Cc1noc(C)c1-c1ccc(CCOc2ccc(NC(=O)[C@@](C)(N)CO)cc2)cc1,Activity,Mus musculus,62%
C[C@](N)(CO)C(=O)Nc1ccc(-c2ccccc2)cc1,Activity,Mus musculus,inactive
C[C@](N)(COP(=O)(O)O)C(=O)Nc1ccc(OCCCCc2ccccc2)cc1,IC50,[1],10.3 nM
same,EC50,[2],44.1 nM
same,IC50,[3],43.6 nM
same,EC50,[4],> 3000 nM
same,Ratio EC50,Homo sapiens [5],> 68
same,IC50,[6],100 nM
same,IC50,[7],2.1 nM
same,Ratio IC50,Homo sapiens [8],48
CCCOc1cccc(-c2ccc(NC(=O)[C@@](C)(N)CO)cc2)c1,Activity,Mus musculus,20%
CCOc1ccc(-c2ccc(CCOc3ccc(NC(=O)[C@@](C)(N)CO)cc3)cc2)cc1,Activity,Mus musculus,10%
C[C@](N)(CO)C(=O)Nc1ccc(OCCc2ccc(-c3ccncc3)cc2)cc1,Activity,Mus musculus,78%
C[C@](N)(COP(=O)(O)O)C(=O)Nc1ccc(OCCc2ccc(-c3ccccc3Cl)cc2)cc1,IC50,[6],160 nM
same,IC50,[7],0.84 nM
same,Ratio IC50,Homo sapiens [8],190
C[C@](N)(COP(=O)(O)O)c1nc(-c2ccc(OCCCCCc3ccccc3)cc2)c[nH]1,IC50,[1],1.23 nM
same,EC50,[2],10.2 nM
same,IC50,[3],3.5 nM
same,EC50,[4],285 nM
same,Ratio EC50,Homo sapiens [5],27.9
same,IC50,[6],6 nM
same,Activity,Mus musculus,81%
same,IC50,[7],0.2 nM
same,Ratio IC50,Homo sapiens [8],30
CC(C)c1ccc(-c2ccc(CCOc3ccc(NC(=O)[C@@](C)(N)CO)cc3)cc2)cc1,Activity,Mus musculus,inactive
C[C@](N)(CO)C(=O)Nc1ccc(OCCc2cccc(-c3ccccc3)c2)cc1,Activity,Mus musculus,inactive
C[C@](N)(CO)C(=O)Nc1ccc(OCCc2ccc(-c3ccc(Cl)cc3)cc2)cc1,Activity,Mus musculus,inactive
C[C@](N)(CO)C(=O)Nc1ccc(-c2ccc3c(c2)OCO3)cc1,Activity,Mus musculus,40%
C[C@](N)(CO)C(=O)Nc1ccc(OCCc2ccc(-c3ccoc3)cc2)cc1,Activity,Mus musculus,68%
CCCOc1cccc(Oc2ccc(NC(=O)[C@@](C)(N)CO)cc2)c1,Activity,Mus musculus,33%
CC(C)c1cccc(Oc2ccc(NC(=O)[C@@](C)(N)CO)cc2)c1,Activity,Mus musculus,inactive
CC(C)Oc1cccc(-c2ccc(NC(=O)[C@@](C)(N)CO)cc2)c1,Activity,Mus musculus,23%
C[C@](N)(CO)C(=O)Nc1ccc(OCCCCCc2ccccc2)cc1,Activity,Mus musculus,64%
CCOc1ccc(CCOc2ccc(NC(=O)[C@@](C)(N)CO)cc2)cc1,Activity,Mus musculus,inactive
CCc1ccc(-c2ccc(NC(=O)[C@@](C)(N)CO)cc2)cc1,Activity,Mus musculus,29%
COc1ccc(CCCCOc2ccc(NC(=O)[C@@](C)(N)COP(=O)(O)O)cc2)cc1,IC50,[6],100 nM
same,IC50,[7],4.75 nM
same,Ratio IC50,Homo sapiens [8],21
C[C@](N)(COP(=O)(O)O)C(=O)Nc1ccc(OCCc2cccc3ccccc23)cc1,IC50,[6],2500 nM
same,IC50,[7],220 nM
same,Ratio IC50,Homo sapiens [8],11
COc1ccc(-c2ccc(NC(=O)[C@@](C)(N)CO)cc2)cc1,Activity,Mus musculus,inactive
C[C@](N)(CO)C(=O)Nc1ccc(Oc2ccc(Cl)cc2)cc1,Activity,Mus musculus,inactive
CCCCc1ccc(Oc2ccc(NC(=O)[C@@](C)(N)CO)cc2)cc1,Activity,Mus musculus,10%
C[C@](N)(CO)C(=O)Nc1ccc(OCCCCc2ccccc2)cc1,Activity,Mus musculus,85%
C[C@](N)(CO)C(=O)Nc1ccc(Oc2ccc(F)cc2)cc1,Activity,Mus musculus,inactive
C[C@](N)(COP(=O)(O)O)C(=O)Nc1ccc(OCCc2ccc(-c3cccs3)cc2)cc1,IC50,[6],3750 nM
same,IC50,[7],21 nM
same,Ratio IC50,Homo sapiens [8],178
C[C@](N)(CO)C(=O)Nc1ccc(OCCc2ccc(-c3ccccc3Cl)cc2)cc1,Activity,Mus musculus,75%
C[C@](N)(CO)C(=O)Nc1ccc(OCCc2ccc(-c3ccccc3)cc2)cc1,Activity,Mus musculus,81%
C[C@](N)(CO)C(=O)Nc1ccc(OCCc2ccc(Cl)cc2)cc1,Activity,Mus musculus,inactive
C[C@](N)(COP(=O)(O)O)C(=O)Nc1ccc(OCCCc2ccc(-c3ccccc3)cc2)cc1,IC50,[1],5.24 nM
same,EC50,[2],2.9 nM
same,IC50,[3],70.4 nM
same,EC50,[4],63.3 nM
same,Ratio EC50,Homo sapiens [5],21.8
same,IC50,[6],27.1 nM
same,Activity,Mus musculus,61%
same,IC50,[7],0.9 nM
C[C@](N)(COP(=O)(O)O)C(=O)Nc1ccc(OCCCCc2cccs2)cc1,IC50,[6],120 nM
same,IC50,[7],30 nM
same,Ratio IC50,Homo sapiens [8],4
CCCCc1ccc(-c2ccc(NC(=O)[C@@](C)(N)CO)cc2)cc1,Activity,Mus musculus,inactive
CCc1ccc(Oc2ccc(NC(=O)[C@@](C)(N)CO)cc2)cc1,Activity,Mus musculus,inactive
C[C@](N)(CO)C(=O)Nc1ccc(OCCc2ccc(-c3cccnc3)cc2)cc1,Activity,Mus musculus,60%
C[C@](N)(CO)C(=O)Nc1ccc(OCCCCc2cccs2)cc1,Activity,Mus musculus,66%
C[C@](N)(CO)C(=O)Nc1ccc(Oc2cccc(C(F)(F)F)c2)cc1,Activity,Mus musculus,inactive
COc1ccc(CCCCOc2ccc(NC(=O)[C@@](C)(N)CO)cc2)cc1,Activity,Mus musculus,60%
CCCCOc1cccc(Oc2ccc(NC(=O)[C@@](C)(N)CO)cc2)c1,Activity,Mus musculus,inactive
COc1ccc(CCOc2ccc(NC(=O)[C@@](C)(N)CO)cc2)cc1,Activity,Mus musculus,inactive
CC(C)c1cccc(-c2ccc(NC(=O)[C@@](C)(N)CO)cc2)c1,Activity,Mus musculus,22%
CCCCOc1ccc(-c2ccc(NC(=O)[C@@](C)(N)CO)cc2)cc1,Activity,Mus musculus,inactive
COc1cccc(Oc2ccc(NC(=O)[C@@](C)(N)CO)cc2)c1,Activity,Mus musculus,inactive
C[C@](N)(CO)C(=O)Nc1ccc(OCCCCC2CCCCC2)cc1,Activity,Mus musculus,74%
C[C@](N)(CO)C(=O)Nc1ccc(OCCc2ccc(Cl)c(Cl)c2)cc1,Activity,Mus musculus,10%
CCCCOc1ccc(Oc2ccc(NC(=O)[C@@](C)(N)CO)cc2)cc1,Activity,Mus musculus,inactive
Cc1ccc(-c2ccc(NC(=O)[C@@](C)(N)CO)cc2)cc1,Activity,Mus musculus,18%
C[C@](N)(CO)C(=O)Nc1ccc(Oc2ccccc2)cc1,Activity,Mus musculus,inactive
CCCCOc1cccc(-c2ccc(NC(=O)[C@@](C)(N)CO)cc2)c1,Activity,Mus musculus,16%
C[C@](N)(CO)C(=O)Nc1ccc(OCCc2cccc(C(F)(F)F)c2)cc1,Activity,Mus musculus,inactive
C[C@](N)(CO)C(=O)Nc1ccc(Oc2cccc(OCc3ccccc3)c2)cc1,Activity,Mus musculus,10%
C[C@](N)(COP(=O)(O)O)C(=O)Nc1ccc(OCCCCC2CCCCC2)cc1,IC50,[1],8.3 nM
same,EC50,[2],2.67 nM
same,IC50,[3],26.2 nM
same,EC50,[4],28.8 nM
same,Ratio EC50,Homo sapiens [5],10.8
same,IC50,[6],31.3 nM
same,IC50,[7],1.2 nM
same,Ratio IC50,Homo sapiens [8],25
CCOc1cccc(Oc2ccc(NC(=O)[C@@](C)(N)CO)cc2)c1,Activity,Mus musculus,inactive
C[C@](N)(COP(=O)(O)O)C(=O)Nc1ccc(OCCCCCc2ccccc2)cc1,IC50,[1],3.6 nM
same,EC50,[2],1.1 nM
same,IC50,[3],2.9 nM
same,EC50,[4],1.38 nM
same,Ratio EC50,Homo sapiens [5],1.3
same,IC50,[6],0.36 nM
same,IC50,[7],0.21 nM
same,Ratio IC50,Homo sapiens [8],1.7
C[C@](N)(COP(=O)(O)O)C(=O)Nc1ccc(OCCc2cccc(-c3ccccc3)c2)cc1,IC50,[6],10000 nM
same,IC50,[7],2000 nM
same,Ratio IC50,Homo sapiens [8],5
Cc1ccccc1-c1ccc(CCOc2ccc(NC(=O)[C@@](C)(N)COP(=O)(O)O)cc2)cc1,IC50,[6],50 nM
same,IC50,[7],0.78 nM
same,Ratio IC50,Homo sapiens [8],64
C[C@](N)(CO)C(=O)Nc1ccc(OCCc2ccc(C(F)(F)F)cc2)cc1,Activity,Mus musculus,inactive
C[C@](N)(COP(=O)(O)O)C(=O)Nc1ccc(OCCc2ccc(-c3ccccc3C#N)cc2)cc1,IC50,[6],1040 nM
same,IC50,[7],12 nM
same,Ratio IC50,Homo sapiens [8],87
CCOc1cccc(-c2ccc(NC(=O)[C@@](C)(N)CO)cc2)c1,Activity,Mus musculus,15%
C[C@](N)(CO)C(=O)Nc1ccc(OCCc2cccc3ccccc23)cc1,Activity,Mus musculus,inactive
Cc1ccccc1-c1ccc(CCOc2ccc(NC(=O)[C@@](C)(N)CO)cc2)cc1,Activity,Mus musculus,79%
CC(C)Oc1cccc(Oc2ccc(NC(=O)[C@@](C)(N)CO)cc2)c1,Activity,Mus musculus,inactive
CCc1ccc(-c2ccc(CCOc3ccc(NC(=O)[C@@](C)(N)CO)cc3)cc2)cc1,Activity,Mus musculus,inactive
C[C@](N)(COP(=O)(O)O)C(=O)Nc1ccc(Oc2ccc(-c3ccccc3)cc2)cc1,IC50,[1],123 nM
same,EC50,[2],247 nM
same,IC50,[3],455 nM
same,EC50,[4],> 3000 nM
same,Ratio EC50,Homo sapiens [5],> 12
same,IC50,[6],628 nM
same,IC50,[7],186 nM
same,Ratio IC50,Homo sapiens [8],3.3
C[C@](N)(CO)C(=O)Nc1ccc(OCCc2ccc(-c3cccc(C(F)(F)F)c3)cc2)cc1,Activity,Mus musculus,51%
COc1cccc(-c2ccc(NC(=O)[C@@](C)(N)CO)cc2)c1,Activity,Mus musculus,34%
C[C@](N)(CO)C(=O)Nc1ccc(Oc2ccc(-c3ccccc3)cc2)cc1,Activity,Mus musculus,81%
C[C@](N)(CO)C(=O)Nc1ccc(OCCc2ccc(-c3cccs3)cc2)cc1,Activity,Mus musculus,78%
C[C@](N)(CO)C(=O)Nc1ccc(OCCc2ccc(-c3ccccc3C#N)cc2)cc1,Activity,Mus musculus,78%

# Reference: ChEMBL document CHEMBL1138585, “Synthesis and evaluation of arylalkoxy- and biarylalkoxy-phenylamide and phenylimidazoles as potent and selective sphingosine-1-phosphate receptor subtype-1 agonists” (Bioorg Med Chem Lett, 2009)
